Data: ChEMBL document CHEMBL4513216, “Probing the Open Global Health Chemical Diversity Library for Multistage-Active Starting Points for Next-Generation Antimalarials” (ACS Infect Dis, 2020)

Experiment: Toxicity liver stage against HepG2, at 10uM
Type: cell-based
Design: test concentration 10 uM, cell line HepG2-A16-CD81EGFP
Conditions: human, HepG2-A16-CD81EGFP cells; read-out: INHIBITION
Method in brief: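 Uninfected HepG2-A16-CD81EGFP cells, 3 × 10^3 per well, 1536-well, plated on prespotted compound at 10 μM final, parasite-free screening media added to match infected plates; puromycin 10 μM positive, DMSO 0.5% negative; run in parallel with 48 h PbLuc assay at 37 °C, 5% CO2; viability by CellTiter-Glo luminescence, normalized to controls.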

SMILES | cytotoxicity at 10 µM [%]
Cc1nc(C(C)C)cc(N2CCC3(CCC(=O)N(CC4CC4)C3)CC2)n1 | -2.99
Cc1nn(C)c2nc(NC(C)c3n[nH]c(=O)[nH]3)sc12 (stereo not given) | 4.91
CCCN1CCCN(C(=O)Nc2ccc3c(c2)OCO3)CC1 | -4.92
CCO[C@@H]1CO[C@@]2(CCCN(Cc3scnc3C)C2)C1 | -9.06
O=C(NCCN1CCOCC1)NCc1ccccc1-n1cccn1 | -6.32
Cc1cc(C)n(CC2CCCN2C(=O)c2ccc(C(N)=O)cn2)n1 (stereo not given) | -3.87
CC(C)NC(=O)N1CCC2(CC(=O)N(c3cccc(F)c3)C2)C1 (stereo not given) | 3.46
Cc1ccc(CN2C(=O)CCC23CCC(NCC2CCOC2)CC3)cc1 (stereo not given) | -4.75
O=C(c1ccco1)N1CCC(n2cc(-c3ccsc3)nn2)CC1 | 1.41
COc1ccc([C@@H]2NC(=O)N[C@H]3OCCC[C@H]32)cc1 | 1.49
Cc1occc1C(=O)N1C[C@@H]2CN(S(C)(=O)=O)CCO[C@@H]2C1 | -2.63
CCOC(=O)N1CCN(C(=O)c2sc(-c3ccccc3F)nc2C)CC1 | 20
Cc1cccc(NC(=O)CNC(=O)c2ccccc2F)c1 | -1.24
N#CCCn1nc(C(F)(F)F)c2c1CCC2 | -12
CC(C)c1nnc2n1CC(CNCc1nc3ccccc3o1)CC2 (stereo not given) | -1.85
CN(C(=O)[C@H]1CSCN1C(=O)OC(C)(C)C)C1CC1 | 15.4
O=C(CN1CCCC1Cn1cncn1)NC(C1CC1)C1CC1 (stereo not given) | -12.8
Cc1cc(CN2CCCN(c3ccc(C#N)cc3)CC2)no1 | 2.07
CC(=O)N1CCN(CCNS(=O)(=O)c2ccc(F)c(F)c2)CC1 | 8.81
COCCN1C[C@@H](C)[C@@]2(COCCN(C(=O)c3cccs3)C2)C1 | 9.7
O=c1cc(Cn2ccnc2)nc2n1CCCN(Cc1ccco1)C2 | 7.77
CCN1CC(C(=O)NC(C)(C)CC)CC1=O (stereo not given) | 1.82
O=C(C1SCCc2sccc21)N1CCCCC1 (stereo not given) | 9.78
CS(=O)(=O)N1C[C@@H]2COC[C@H](C(=O)Nc3cnccn3)[C@@H]2C1 | 14.6
Cc1nc(NCCCn2cccn2)c2c(n1)c(C)nn2C | 6.64
Cc1nn(C)c(Cl)c1C1CCCN1C(=O)c1cccc(C#N)c1 (stereo not given) | -22
CS(=O)(=O)NC1CCCN(Cc2ccc(OCc3ccccn3)cc2)C1 (stereo not given) | 1.8
O=C(Nc1ccc(Cl)cc1C(=O)NCCN1CCOCC1)c1ccco1 | -4.62

SMILES | cytotoxicity at 10 µM [%]
CCc1nnc2n1CCN(C(=O)C(OC)c1ccccc1)C2 (stereo not given) | 3.65
O=C(C1CC1)N1CC[C@H]2C(=O)N(c3ccsc3)CCO[C@H]2C1 | 9.85
O=C(c1ccno1)N1CC[C@@H]2O[C@H](COCCN3CCCC3)CC[C@@H]21 | -79.1
CC1CCCN(CCNC(=O)c2ccn(-c3ccccc3)n2)C1 (stereo not given) | -3.81
O=C(CCC1CCN(Cc2ccncc2)CC1)Nc1ccccc1Cl | -3.9
CCN1C(=O)CCCC12CCCN(C(=O)c1conc1C)C2 (stereo not given) | 4.57
O=C(N1CCOCC1)[C@@]12CCO[C@@H]1CCN(C1CCC1)C2 | 3.33
CC(=O)Nc1ccsc1C(=O)Nc1cnc2n1CCCC2 | -4.58
CCCC(C)NC(=O)c1ccc(-c2ccco2)[nH]c1=O (stereo not given) | -20
Cc1ccc(CN(C)C(=O)CN2CCCC(Cn3cncn3)C2)o1 (stereo not given) | -24.4
COc1c(Cl)cccc1NCc1csc(NC(C)=O)n1 | 57.8
O=C(Cc1ccncc1)N(CCO)CCSc1ccc(Cl)cc1 | 2.59
CCOC(=O)C1(O)CCN(C(=O)Nc2cccc(F)c2)CC1 | -144
Cc1cc(S(=O)(=O)NCc2cccc(C(=O)N3CCCC3)c2)c(C)s1 | 3.13
CC(CCCC(C)(C)O)Nc1ccc(-c2nccn2C)nn1 (stereo not given) | 3.96
Cn1nccc1-c1nc2c(cc1C(=O)O)CCN(CC1CC1)CC2 | -119
Cc1noc([C@@H]2C[C@H]3OCC[C@H]3N(S(C)(=O)=O)C2)n1 | -9.67
Cc1occc1C(=O)N1CCOC2(CCCC2)C1 | -10.9
Cc1cc(F)ccc1-c1ccccc1CC1CNCCNC1=O (stereo not given) | 5.08
CCSc1ccc(NC(=O)NC(C)c2c(C)nn(C)c2C)cn1 (stereo not given) | -2.6
Cc1ccc(C(=O)NCC2(O)CCOCC2)cc1Br | -1.3
COc1ncccc1-c1nc(-c2ccccn2)nn1C1CCS(=O)(=O)C1 (stereo not given) | -6.1
Cc1nn(C)c(C)c1NC(=O)CN1CCc2c(nc(C3CC3)n2C)C1 | -5.31
CCS(=O)(=O)N1CCC(NCC2CNc3cc(C)nn3C2)CC1 (stereo not given) | 0.286
CNc1cc(C2CCCNC2)nc(C)n1 (stereo not given) | 8.37
Cc1ccc(C(=O)NC2CCN(Cc3cccc4c3OCCO4)CC2)s1 | -4.8
CC1(C)OC(=O)N(CC(=O)N2CCC(c3ccccc3Cl)C2)C1=O (stereo not given) | -21.4
